Compounds with a hit are over-represented: about 1.9% of the library has one in this group of screens.
Env fusion inh: inhibitors of HIV Env-mediated cell fusion; HeLa-JRFL Env/CEM21 cell fusion, luciferase; inhibition, % at 12.3 µM; 360,000 tested, 1.1% active; AID 651610;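 active = mean replicate inhibition score of at least 50 and every replicate individually at or above 50; inconclusive = only one of the two criteria met; inactive = mean below 50 and not all replicates reaching 50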;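 note: 0% = plate neutral controls and 100% = maraviroc near 300 nM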
SR-BI uptake up: enhances SR-BI lipid uptake from DiI-HDL; CHO ldlA[mSR-BI] cells, DiI-HDL uptake fluorescence, 3 h; 100 = double the neutral-control signal; activation, % at 12.5 µM; 320,000 tested, 0.096% active;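 active = mean replicate activation of at least 60% and every replicate at or above 60%; inconclusive = mean or all-replicate condition met, but not both; inactive = mean below 60% and not all replicates reaching 60%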;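 note: 0% = median plate neutral-control signal and 100% = twice that signal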
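material = CHO ldlA[mSR-BI] cells | medium = Ham's F12 with 0.5% BSA, HEPES 25 mM, pH 7.4 | reagent = fluorescent DiI-HDL, 10 µg/mL final | compound dosing = single-point compound dose | incubation = 3 h, 37 °C | measured by = bottom-read fluorescence, 550/595 nm | measure = HDL uptake via cellular fluorescence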
N-glyco inh: blocks N-linked glycosylation in D54 reporter cells | D54 ERlucT glycosylation luciferase reporter, 24 h; percent of 100 nM tunicamycin response | reporter increase, % at 12.5 µM | 360,000 tested, 0.23% active | AID 588692;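 active = mean luciferase reporter signal, scaled so untreated is 0 and the glycosylation-blocking control 100, at or above a set limit in every replicate; inconclusive = mean reaches the limit but not every replicate does; inactive = mean below the limit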;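 note: luciferase carries N-glycosylation sites so blocking glycosylation raises the light; 0% = median of neutral control wells and 100% = median of 100 nM tunicamycin wells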
SR-BI DiI inh: blocks mouse SR-BI lipid uptake from DiI-HDL | Q61009 | ldlA[mSR-BI] CHO cells, DiI-HDL uptake fluorescence, 3 h | inhibition, % at 12.5 µM | 320,000 tested, 0.96% active;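 active = mean replicate inhibition of at least 70% and a set share of replicates each scoring 70 or more; inconclusive = meets just one of the two criteria; inactive = fails both criteria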;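 note: 0% = median of neutral control wells and 100% = median of positive control wells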
PglD inh: blocks C. jejuni PglD acetyltransferase activity. 360,000 tested, 0.098% active. AID 602405. purified PglD enzyme, DTNB colorimetric CoA detection. inhibition, % at 12.5 µM; in the data active = inhibition above about 16%, passing the limit was not always enough; inconclusive = no clear call, values can overlap the other calls
Rtt109 HAT inh: inhibitors of Candida albicans Rtt109/Vps75 histone acetyltransferase; Q5AAJ8; purified Rtt109/Vps75, ThioGlo CoA-SH fluorescence, 4 h; inhibition, % at 34.9 µM; 330,000 tested, 0.16% active; AID 540336;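 active = inhibition of at least 50% in every replicate; inconclusive = best replicate reaches 50% inhibition but some replicates fall short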
Target sequence (Q5AAJ8 whole entry, looked up): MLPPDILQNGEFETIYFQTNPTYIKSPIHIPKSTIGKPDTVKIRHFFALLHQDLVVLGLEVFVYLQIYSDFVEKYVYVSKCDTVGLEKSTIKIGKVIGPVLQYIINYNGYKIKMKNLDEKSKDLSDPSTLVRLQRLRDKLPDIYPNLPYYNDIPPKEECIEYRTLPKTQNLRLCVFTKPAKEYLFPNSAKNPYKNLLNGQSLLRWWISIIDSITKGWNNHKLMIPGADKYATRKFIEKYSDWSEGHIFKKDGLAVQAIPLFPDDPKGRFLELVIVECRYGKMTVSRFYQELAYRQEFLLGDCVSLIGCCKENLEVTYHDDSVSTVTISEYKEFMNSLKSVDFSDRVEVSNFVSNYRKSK
PglD confirm: confirmation of Campylobacter jejuni PglD acetyltransferase inhibitors; shares compounds with PglD inh; Purified C. jejuni PglD, DTNB absorbance 412 nm; inhibition, % at 20 µM; 320 tested, under 10 active; AID 743156;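 active = mean inhibition across replicates of at least 20% with every single replicate also at 20% or more; inconclusive = mean inhibition at least 20% but some replicate falls below 20%; inactive = mean inhibition under 20% and not all replicates reach it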;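 note: initial rate of CoA release by acetyl transfer from AcCoA to the UDP-4-amino sugar; 0% = median of neutral control wells and 100% = median of positive control wells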
* hit, by the source's call; [ ] = remark or other dose.

How did O=S(=O)(NC1CCN(Cc2ccccc2)CC1)c1ccc(F)c(F)c1 do in these assays?
Env fusion inh: -6.0; N-glyco inh: 0.4; PglD inh: 22.1*; PglD confirm: 2.6

What do the screens show for `COc1cccc(CN(C)C(=O)c2ccc(OCC(=O)Nc3cccc(C(F)(F)F)c3)c(OC)c2)c1`?
Env fusion inh: 15.2; SR-BI uptake up: -66.1; N-glyco inh: -5.0; SR-BI DiI inh: 66.1; PglD inh: 2.4; Rtt109 HAT inh: -2.6

What do the screens show for `CC=Cc1ccc2n(c1=O)C[C@@H]1[C@@H](CO)[C@H](C(=O)NCc3ccncn3)N(C(=O)NC3CCCC3)[C@H]21` (mixture of isomers)?
Env fusion inh: 35.2[16.7 µM]; PglD inh: 0.0

What do the screens show for `Fc1ccc(CNC(=S)NC2CCCCC2)cc1`?
Env fusion inh: 5.4; SR-BI uptake up: 16.8; N-glyco inh: 2.0; SR-BI DiI inh: -16.8; PglD inh: 34.8*; Rtt109 HAT inh: 2.5; PglD confirm: 2.5

Results for COc1ccc([C@@H]2[C@@H]3C(=O)N(C(C)(C)C)C(=O)[C@@H]3[C@]3(Cc4ccccc4)C(=O)N(c4ccccc4)C(=O)N23)cc1 ?
Env fusion inh: 4.0; SR-BI uptake up: 29.7; N-glyco inh: 1.2; SR-BI DiI inh: -29.7; PglD inh: -3.6; Rtt109 HAT inh: 12.5

How did CCC(=O)Nc1ccccc1C(=O)OCC(=O)Nc1ccc(S(N)(=O)=O)cc1 do in these assays?
Env fusion inh: -14.3; SR-BI uptake up: -9.6; N-glyco inh: -0.4; SR-BI DiI inh: 9.6; PglD inh: 30.8*; Rtt109 HAT inh: -10.2; PglD confirm: -2.9

What do the screens show for `Cc1cc(N2CCOCC2)nc2ccc(NC(=O)CCC(=O)N3CCCCC3)cc12`?
Env fusion inh: -88.9; SR-BI uptake up: 14.1; N-glyco inh: 3.5; SR-BI DiI inh: -14.1; PglD inh: 23.5*; Rtt109 HAT inh: -3.9; PglD confirm: -1.4

Results for CCOc1ccc2[nH]c3nc(SCC(=O)NCC4CCCO4)nnc3c2c1 (stereo not given) ?
Env fusion inh: -0.5; N-glyco inh: 0.3; PglD inh: 24.0*; Rtt109 HAT inh: -2.4; PglD confirm: 2.2

How did CCOC(=O)c1[nH]c(C)c(C(=O)OCC(=O)N2CCCCC2C)c1C (stereo not given) do in these assays?
Env fusion inh: -2.3; SR-BI uptake up: 4.7; N-glyco inh: -3.1; SR-BI DiI inh: -4.7; PglD inh: 23.2*; Rtt109 HAT inh: -1.1; PglD confirm: -1.5

Results for CN1c2ccc(C#Cc3cccnc3)cc2[C@@H]2[C@@H](CCN2C(=O)C2CCCCC2)[C@H]1CO ?
PglD inh: 2.3

Results for C#CC1CCCCC1NC(=O)Nc1cnccc1C(F)(F)F (stereo not given) ?
Env fusion inh: 19.9; SR-BI uptake up: 5.9; N-glyco inh: 2.8; SR-BI DiI inh: -5.9; PglD inh: 20.1*; Rtt109 HAT inh: 4.0; PglD confirm: -2.2

Results for C/C(=N/NC(=O)c1cccs1)c1ccc(NC(=O)COc2ccc(Cl)cc2Cl)cc1 ?
Env fusion inh: -27.6; SR-BI uptake up: -20.9; N-glyco inh: 39.7*; SR-BI DiI inh: 20.9; PglD inh: 21.4*; Rtt109 HAT inh: -1.5; PglD confirm: 0.5

How did CCC(=O)N(C)C[C@H]1Oc2cc(C#Cc3ccccc3)ccc2S(=O)(=O)N([C@@H](C)CO)C[C@H]1C do in these assays?
Env fusion inh: 3.4[16.7 µM]; PglD inh: -0.1

What do the screens show for `Cc1ccc([N+](=O)[O-])c(C(=O)Nc2cccnc2Cl)c1`?
Env fusion inh: 16.7; SR-BI uptake up: 13.8; N-glyco inh: 1.9; SR-BI DiI inh: -13.8; PglD inh: 20.8*; PglD confirm: -3.8

Results for COc1ccc(N=Nc2ccc(CO)cc2)cc1 ?
Env fusion inh: -159.5; SR-BI uptake up: -26.2; N-glyco inh: -14.3; SR-BI DiI inh: 26.2; PglD inh: 45.0*; Rtt109 HAT inh: -6.5; PglD confirm: 1.4

How did CCN(Cc1cccc(OC)c1)CC1CCCN(CCc2cccc(OC)c2)C1 (stereo not given) do in these assays?
Env fusion inh: 14.7; SR-BI uptake up: 8.0; N-glyco inh: -0.5; SR-BI DiI inh: -8.0; PglD inh: 22.2*; Rtt109 HAT inh: 2.0; PglD confirm: -13.5

How did O=C(Nc1ccccc1C(=O)N1CCOCC1)C1CC(=O)N(C2CCCC2)C1 (stereo not given) do in these assays?
Env fusion inh: -46.0; SR-BI uptake up: -4.5; N-glyco inh: 1.6; SR-BI DiI inh: 4.5; PglD inh: 33.1*; Rtt109 HAT inh: 5.0; PglD confirm: -4.9

How did CCC(OC(=O)c1ccco1)C(=O)NCc1ccc2c(c1)OCO2 (stereo not given) do in these assays?
Env fusion inh: -3.2; N-glyco inh: 0.7; PglD inh: 22.2*; Rtt109 HAT inh: 5.4; PglD confirm: 3.3

What do the screens show for `CCOc1cccc(CN(CC)CC2CCCN(CCc3cccc(OC)c3)C2)c1O` (stereo not given)?
Env fusion inh: 2.1; SR-BI uptake up: -7.1; N-glyco inh: -2.2; SR-BI DiI inh: 7.1; PglD inh: 0.7; Rtt109 HAT inh: 10.0

Results for CCC(OC(=O)CNS(=O)(=O)c1ccccc1)C(=O)c1ccccc1 (stereo not given) ?
Env fusion inh: 2.0; N-glyco inh: 1.4; PglD inh: 20.1*; Rtt109 HAT inh: 3.9; PglD confirm: -2.2

How did CC(=O)N1[C@@H]2Cn3c(ccc(-c4ccccc4)c3=O)[C@H]1[C@@H](C(=O)Nc1ccccc1)[C@@H]2CO do in these assays?
PglD inh: -0.6

What do the screens show for `Cc1cc(NC(=O)Nc2ccccc2F)ccc1Br`?
Env fusion inh: -86.4; SR-BI uptake up: -70.6; N-glyco inh: -10.9; SR-BI DiI inh: inconclusive; PglD inh: 40.2*; PglD confirm: -1.4

Results for CC1C(=O)N(Cc2cn(CCC3OCCCO3)nn2)CCS(=O)(=O)N1Cc1ccc(-c2ccc(F)cc2)cc1 (stereo not given) ?
N-glyco inh: -2.1; PglD inh: -3.2

What do the screens show for `CCCCNC(=S)NNc1c(Cl)cc(Cl)cc1Cl`?
Env fusion inh: 8.8; SR-BI uptake up: -13.6; N-glyco inh: -1.3; SR-BI DiI inh: 13.6; PglD inh: 22.7*; Rtt109 HAT inh: -3.8; PglD confirm: 10.0

How did O=C(NCC[C@@H]1CC[C@@H](NS(=O)(=O)Cc2ccccc2)[C@H](CO)O1)C1CC1 do in these assays?
Env fusion inh: -19.1[16.7 µM]; PglD inh: -1.3

What do the screens show for `COC(=O)c1ccc2c(c1)C(=O)/C(=C/c1ccc(C)cc1)O2`?
Env fusion inh: -16.3; SR-BI uptake up: -5.7; N-glyco inh: 4.1; SR-BI DiI inh: 5.7; PglD inh: -1.2; Rtt109 HAT inh: 1.3

Results for N#Cc1nc(-c2ccc(OCc3ccc(Cl)cc3)cc2)oc1N1CCC(C(N)=O)CC1 ?
SR-BI uptake up: -28.0; N-glyco inh: -0.8; SR-BI DiI inh: 28.0; PglD inh: -0.9; Rtt109 HAT inh: -4.1

How did CCCC#Cc1cnc2c(c1)C(=O)N([C@@H](C)CO)C[C@H](C)[C@@H](CN(C)S(=O)(=O)c1cccc(OC)c1)O2 do in these assays?
PglD inh: 8.4

High-throughput results deposited in PubChem BioAssay by Broad Institute.
